Measured values from ChEMBL document CHEMBL4513216, “Probing the Open Global Health Chemical Diversity Library for Multistage-Active Starting Points for Next-Generation Antimalarials” (ACS Infect Dis, 2020).

Assay: Toxicity liver stage against HepG2, at 10uM
Format: cell-based
Set-up: test concentration 10 uM, cell line HepG2-A16-CD81EGFP
Conditions: human, HepG2-A16-CD81EGFP cells; read-out: INHIBITION
In short: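 Uninfected HepG2-A16-CD81EGFP cells, 3 × 10^3 per well, 1536-well, plated on prespotted compound at 10 μM final, parasite-free screening media added to match infected plates; puromycin 10 μM positive, DMSO 0.5% negative; run in parallel with 48 h PbLuc assay at 37 °C, 5% CO2; viability by CellTiter-Glo luminescence, normalized to controls.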
In the case of Cc1nnc(CN2CCOC(c3ccc(Cl)cc3)C2)o1 (configuration not stated), the cytotoxicity at 10 µM is reported as 5.33%.
With Cn1c2c(ccc1=O)CC(NC(=O)Cc1ccsc1)CC2 (configuration not stated) the cytotoxicity at 10 µM was 4.08%.
With c1coc(CN2CCn3c(CN4CCOCC4)nnc3C2)c1 the cytotoxicity at 10 µM was 9.1%.
In the case of O=S(=O)(C1CC1)N1CCC2(CC1)COC(COc1cccnc1)C2 (configuration not stated), the cytotoxicity at 10 µM is reported as 9.49%.
In the case of COc1cc(CC(O)CO)c(OC)c2c1OCO2 (configuration not stated), the cytotoxicity at 10 µM is reported as -9.96%.
For CS(=O)(=O)Nc1ccn(Cc2cccc(F)c2)n1, the cytotoxicity at 10 µM was 13.1%.
In the case of CCc1cc(=O)n(CC(=O)N2CCCC2)c(-c2ccc(F)cc2)n1, the cytotoxicity at 10 µM is reported as 8.66%.
With CNC(=O)c1cc(-c2ccccc2)nc2ncnn12 the cytotoxicity at 10 µM was -4.66%.
Compound Cc1cc(Nc2nc(C)cc(C)n2)cc(C2CCCN2)n1 (configuration not stated) has a cytotoxicity at 10 µM of 0.407%.
In the case of COc1cccc([C@@H]2N[C@H](c3nccs3)Cc3ccsc32)c1OC, the cytotoxicity at 10 µM is reported as 5.24%.
In the case of Cc1cc(C)n(CC(C)CNC(=O)N(C)Cc2ccco2)n1 (configuration not stated), the cytotoxicity at 10 µM is reported as 4.47%.
O=C(CCn1ccnc1)N1CCCC(n2cncn2)C1 (configuration not stated) gave a cytotoxicity at 10 µM of 0.0383%.
For CCOCc1cccc(NCc2c[nH]nc2-c2cccnc2)c1, the cytotoxicity at 10 µM was -3.9%.
For CN(C)c1ncccc1CNc1snc(Cl)c1C#N, the cytotoxicity at 10 µM was -5.1%.
COc1cccc(Cc2nnc(SCCS(C)(=O)=O)o2)c1 gave a cytotoxicity at 10 µM of 2.72%.
For CC1COCCN1c1ncnc2sccc12 (configuration not stated), the cytotoxicity at 10 µM was 14.1%.
c1cnnc(N2CCCC2CNCc2nnc(C3CC3)o2)c1 (configuration not stated) gave a cytotoxicity at 10 µM of 1.41%.
Cc1n[nH]c(C2CN(C(=O)c3cc(C4CC4)on3)CCO2)n1 (configuration not stated) gave a cytotoxicity at 10 µM of -9.63%.
Cc1nnc(C(NS(=O)(=O)c2cc(C#N)ccc2C)C(C)C)[nH]1 (configuration not stated) gave a cytotoxicity at 10 µM of 4.98%.
In the case of CSc1ccsc1C(=O)NS(=O)(=O)c1cnn(C)c1, the cytotoxicity at 10 µM is reported as -5.35%.
CCc1nc(CN2CCCC2C(=O)NC)cs1 (configuration not stated) showed a cytotoxicity at 10 µM of -3.09%.
In the case of CCC(CC(=O)Nc1ccc2c(c1)CC(=O)N2)c1ccccc1 (configuration not stated), the cytotoxicity at 10 µM is reported as -1.06%.
FC(F)(F)c1n[nH]c2c1CN(Cc1cn3ccccc3n1)CC2 gave a cytotoxicity at 10 µM of 7.76%.
N#Cc1ccc(N2CCCN(CC(=O)N3CCNC(=O)C3)CC2)cc1 gave a cytotoxicity at 10 µM of 5.27%.
Compound CNC(=O)Cc1noc(Cc2cccc(Br)c2)n1 has a cytotoxicity at 10 µM of 1.06%.
With CCC[C@H]1CN(Cc2ccccc2C#N)C[C@@H]1NS(C)(=O)=O the cytotoxicity at 10 µM was -11%.
Work on COCC(=O)N1CCC2(CC1)c1ccccc1[C@@H](N1CCSCC1)[C@@H]2O yielded a cytotoxicity at 10 µM of 4.58%.
With Cc1ccc(N2CCC(c3[nH]ncc3Cc3ccccc3)CC2)nn1 the cytotoxicity at 10 µM was -6.86%.
With O=C(CN1CC(c2ccccc2)CC1=O)N1CCC(c2ncc[nH]2)CC1 (configuration not stated) the cytotoxicity at 10 µM was -0.234%.
Work on Cc1nccnc1N1CCC(Cc2ccccc2Cl)(C(=O)O)CC1 yielded a cytotoxicity at 10 µM of 12.6%.
Work on CCCc1cncnc1N1CCC(NCc2ccncc2)CC1 yielded a cytotoxicity at 10 µM of 6.31%.
Compound COCC(C)Nc1ccc(-c2nc(Cc3ccc(F)cc3)no2)cn1 (configuration not stated) has a cytotoxicity at 10 µM of 7.22%.
For CSCC(=O)N1CCCN(c2ccncc2C)CC1, the cytotoxicity at 10 µM was -6.09%.
Work on Cc1ccc(-c2ccnc(NC(C)c3ncc[nH]3)n2)c(C)n1 (configuration not stated) yielded a cytotoxicity at 10 µM of 3.29%.
In the case of CS(=O)(=O)N1CCC(NCC2(N3CCOCC3)CCCCC2)CC1, the cytotoxicity at 10 µM is reported as -3.27%.
Compound CNC1CCN(C2CCN(c3ccc(-c4ccco4)cc3)CC2)CC1 has a cytotoxicity at 10 µM of -22.4%.
Cn1cc(CN(Cc2cccc(-n3cccn3)c2)C2CC2)cn1 showed a cytotoxicity at 10 µM of -15.4%.
With CC[C@H]1CN(C(=O)c2cnc(CN3CCCC3)s2)CC[C@@]1(C)O the cytotoxicity at 10 µM was -16%.
Compound CCOc1ccc(CC(CNC(=O)c2ccoc2C)C(N)=O)cc1 (configuration not stated) has a cytotoxicity at 10 µM of 7.87%.
CC(C)c1ncncc1C(=O)N1CCN(Cc2cscn2)CC1 gave a cytotoxicity at 10 µM of -5.75%.
Cc1nn(C)c(C)c1C1CCCN1CCCc1nc2ccccc2o1 (configuration not stated) showed a cytotoxicity at 10 µM of -4.3%.
For Cc1ccc(F)cc1S(=O)(=O)NCc1cccnc1N(C)C, the cytotoxicity at 10 µM was 0.716%.
In the case of CCOc1ccc(CC(=O)N2CCN(c3nccn3CC)CC2)cc1, the cytotoxicity at 10 µM is reported as 11.1%.
For Cc1ccc(CN[C@@H]2COC[C@H]2c2ccc(F)cc2)cc1C, the cytotoxicity at 10 µM was 9.07%.
Work on CC(=O)N1CCO[C@@H]2CN(C(=O)c3ccc4ncccc4c3)CC[C@@H]2C1 yielded a cytotoxicity at 10 µM of 8.22%.
CCCN1CCCn2c(nc(CNC(=O)N3CCCC3)cc2=O)C1 gave a cytotoxicity at 10 µM of 12.1%.
CCOc1ccc2ccccc2c1CNCC1CCNCC1 gave a cytotoxicity at 10 µM of -9.67%.
